Laboratory results as given in ChEMBL document CHEMBL4673226, “Development of 5-Aminopyrazole-4-carboxamide-based Bumped-Kinase Inhibitors for Cryptosporidiosis Therapy” (J Med Chem, 2019).
Activity calls are given as the source filed them. The rule behind the calls is not given here.

Tests used:
[1] = Toxicity in mouse assessed as induction of distress at 100 to 400 mg/kg, po; assay type: organism-based; settings: in vivo, dose 100-400 mg/kg
[2] = Toxicity in mouse assessed as effect on CBC parameters by measuring white blood cell counts at 200 mg/kg, po QD for 7 days by histological analysis (reference value: […] +/- […] 10^3/uL); assay type: organism-based; settings: in vivo, 168 h, time 7 day
[3] = Toxicity in mouse assessed as effect on CBC parameters by measuring lymphocytes counts at 100 mg/kg, po QD for 7 days by histological analysis (reference value: 4060 +/- 1266 ABS/uL); assay type: organism-based; settings: in vivo, 168 h, time 7 day
[4] = Toxicity in mouse at 100 to 200 mg/kg, po QD for 7 days; assay type: organism-based; settings: in vivo, 168 h, dose 100-200 mg/kg, time 7 day
HepG2 = assay: Toxicity in human HepG2 cells; assay type: cell-based
[5] = Toxicity in mouse at 100 to 400 mg/kg, po; assay type: organism-based; settings: in vivo, dose 100-400 mg/kg
[6] = Toxicity in mouse assessed as effect on CBC parameters by measuring white blood cell counts at 100 mg/kg, po QD for 7 days by histological analysis (reference value: […] +/- […] 10^3/uL); assay type: organism-based; settings: in vivo, 168 h, time 7 day
[7] = Toxicity in mouse assessed as effect on CBC parameters by measuring lymphocytes counts at 200 mg/kg, po QD for 7 days by histological analysis (reference value: 4060 +/- 1266 ABS/uL); assay type: organism-based; settings: in vivo, 168 h, time 7 day
[8] = Toxicity in human CRL-8155 cells; assay type: cell-based
[9] = Toxicity in mouse assessed as induction of organ abnormalities at 100 to 200 mg/kg, po QD for 7 days by histological analysis; assay type: organism-based; settings: in vivo, 168 h, dose 100-200 mg/kg, time 7 day
[10] = Cardiotoxicity in rat; assay type: toxicity
[11] = Toxicity in mouse at 150 to 600 mg/kg, po; assay type: organism-based; settings: in vivo, dose 150-600 mg/kg
Method in brief: (§1)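 Escalating single oral doses were given to mice until toxicity signs appeared. Regimens were 100, 150, 200 and 250 mg/kg, and 150, 200, 300, 400 and 600 mg/kg. Escalation was limited by solubility in the dosing solution.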

[12] = Toxicity in mouse assessed as induction of distress at 150 to 600 mg/kg, po; assay type: organism-based; settings: in vivo, dose 150-600 mg/kg; method in brief: as §1
[13] = Protein binding in human plasma by dialysis method
[14] = Toxicity in mouse at 150 to 300 mg/kg, po QD for 7 days; assay type: organism-based; settings: in vivo, 168 h, dose 150-300 mg/kg, time 7 day
Cryptosporidium parvum [15] = assay: Antimicrobial activity against nano-luciferase-expressing Cryptosporidium parvum infected in IFN-gamma KO B6.129S7-Ifngtm1Ts/J mouse assessed as log reduction of infection at 30 mg/kg, po BID for 5 days beginning on day 6 post infection relative untreated control; assay type: functional, organism-based; settings: time 5.0 day
[16] = Toxicity in mouse assessed as effect on serum chemistry parameters at 150 to 300 mg/kg, po QD for 7 days; assay type: organism-based; settings: in vivo, 168 h, dose 150-300 mg/kg, time 7 day
Cryptosporidium parvum [17] = assay: Antimicrobial activity against nano-luciferase-expressing Cryptosporidium parvum infected in IFN-gamma KO B6.129S7-Ifngtm1Ts/J mouse assessed as log reduction of infection at 60 mg/kg, po BID for 5 days beginning on day 6 post infection relative untreated control; assay type: functional; settings: time 5 day
[18] = Toxicity in mouse assessed as effect on organ parameters at 150 to 300 mg/kg, po QD for 7 days by histological analysis; assay type: organism-based; settings: in vivo, 168 h, dose 150-300 mg/kg, time 7 day
[19] = target: Proto-oncogene tyrosine-protein kinase Src (Homo sapiens, UniProt P12931); assay: Inhibition of SRC (unknown origin); assay type: ADME
[20] = mouse, in vivo, po, 30 mg/kg, 168 h
[21] = Toxicity in mouse assessed as effect on CBC parameters at 150 to 300 mg/kg, po QD for 7 days; assay type: organism-based; settings: in vivo, 168 h, dose 150-300 mg/kg, time 7 day
[22] = Protein binding in mouse plasma by dialysis method
Cryptosporidium parvum [23] = assay: Antimicrobial activity against nano-luciferase-expressing Cryptosporidium parvum infected in IFN-gamma KO B6.129S7-Ifngtm1Ts/J mouse assessed as log reduction of infection at 15 mg/kg, po BID for 5 days beginning on day 6 post infection relative untreated control; assay type: functional, organism-based; settings: time 5.0 day
Cryptosporidium parvum [24] = assay: Antimicrobial activity against nano-luciferase-expressing Cryptosporidium parvum infected in IFN-gamma KO B6.129S7-Ifngtm1Ts/J mouse assessed as log reduction of infection at 60 mg/kg, po QD for 5 days beginning on day 6 post infection relative untreated control; settings: time 5.0 day
[25] = Clearance in mouse at 25 mg/kg, po; assay type: ADME, organism-based; settings: in vivo
[26] = Inhibition of Cryptosporidium parvum CDPK1 assessed as reduction in ATP consumption using BioSyntide-2 substrate incubated for 90 mins by luciferase reporter gene assay
Cryptosporidium parvum [27] = assay: Antimicrobial activity against nano-luciferase-expressing Cryptosporidium parvum infected in IFN-gamma KO B6.129S7-Ifngtm1Ts/J mouse assessed as log reduction of infection at 120 mg/kg, po QD for 5 days beginning on day 6 post infection relative untreated control; assay type: functional, organism-based; settings: time 5.0 day
[28] = AUC in mouse at 25 mg/kg, po; assay type: ADME, organism-based; set-up: dose 25 mg/kg; settings: in vivo
Cryptosporidium parvum [29] = assay: Antimicrobial activity against nano-luciferase-expressing Cryptosporidium parvum infected in IFN-gamma KO B6.129S7-Ifngtm1Ts/J mouse assessed as log reduction of infection at 5 mg/kg, po BID for 5 days beginning on day 6 post infection relative untreated control; assay type: functional, organism-based; settings: time 5.0 day

Chain of Proto-oncogene tyrosine-protein kinase Src (P12931 2-536 limits assumed): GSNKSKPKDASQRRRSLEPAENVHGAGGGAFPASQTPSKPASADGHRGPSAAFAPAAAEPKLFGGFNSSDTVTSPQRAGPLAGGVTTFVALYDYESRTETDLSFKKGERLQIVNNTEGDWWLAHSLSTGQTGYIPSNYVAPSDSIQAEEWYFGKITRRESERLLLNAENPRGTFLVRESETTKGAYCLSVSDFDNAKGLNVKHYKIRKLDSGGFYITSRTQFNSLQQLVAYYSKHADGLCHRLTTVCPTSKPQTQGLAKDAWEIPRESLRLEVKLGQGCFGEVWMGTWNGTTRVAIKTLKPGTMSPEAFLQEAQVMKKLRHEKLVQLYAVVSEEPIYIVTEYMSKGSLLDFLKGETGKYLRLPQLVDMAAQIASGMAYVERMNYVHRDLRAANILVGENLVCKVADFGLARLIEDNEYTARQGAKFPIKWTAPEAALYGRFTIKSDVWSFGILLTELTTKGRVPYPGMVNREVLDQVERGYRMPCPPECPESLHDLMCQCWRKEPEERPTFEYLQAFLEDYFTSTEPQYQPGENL

## CC(C)(CO)Cn1nc(-c2ccc3cc(OC4CC4)ccc3c2)c(C(N)=O)c1N
[1]
  Activity: Non-Toxic
[2]
  Activity: 1.5 10^3 /uL
[3]
  Activity: 1194 abs/uL
[4]
  Activity: Non-Toxic
HepG2
  Activity: Non-Toxic
[5]
  Activity: Non-Toxic
[6]
  Activity: 1.5 10^3 /uL
[7]
  Activity: 1301 abs/uL
[8]
  Activity: Non-Toxic
[9]
  Activity: Non-Toxic

## CCOc1ccc2cc(-c3nn(C(C)(C)C)c(N)c3C(N)=O)cnc2c1
[10]
  Activity: Toxic

## CCOc1ccc2cc(-c3nn(C(C)(C)CCO)c(N)c3C(N)=O)ccc2c1
[11]
  Activity: Non-Toxic
[12]
  Activity: Non-Toxic
[13]
  PPB: 99%
[14]
  Activity: Non-Toxic
Cryptosporidium parvum [15]
  Activity: Active
[16]
  Activity: Non-Toxic
Cryptosporidium parvum [17]
  log reduction: 3.37
[18]
  Activity: Non-Toxic
[19]
  IC50: > 10000 nM
[20]
  Cmax: 510 nM
[21]
  Activity: Non-Toxic
[22]
  PPB: 94%
Cryptosporidium parvum [23]
  Activity: inactive
HepG2
  Activity: Non-Toxic
Cryptosporidium parvum [24]
  Activity: inactive
[25]
  CL/F: 11.1 mL/min
[26]
  IC50: 2.5 nM
Cryptosporidium parvum [27]
  Activity: Active
[28]
  AUC: 144.5 µmol·min/L
Cryptosporidium parvum [29]
  Activity: inactive
[8]
  Activity: Non-Toxic
